Molecules are shown by their SMILES.

Test [1] relates to Glycogen synthase kinase-3 alpha (Homo sapiens), P49840 [UNDEFINED MUTATION]. Briefly: Inhibition of recombinant full-length human GSK3alpha (2 to end residues) S449A mutant at 1 uM using phospho GS2 peptide as substrate measured after 40 mins in presence of [gamma33P]ATP by scintillation counting method relative to control.
For test [2], the target named is Serine/threonine-protein kinase MRCK beta (Homo sapiens) (UniProt Q9Y5S2). Nature of the test: Inhibition of recombinant human MRCKbeta (1 to 473 residues) at 1 uM using KKRNRTLTV as substrate measured after 40 mins in presence of [gamma33P]ATP by scintillation counting method relative to control.
The target in test [3] is Hepatocyte growth factor receptor (Homo sapiens) (UniProt P08581). Nature of the test: Inhibition of recombinant human MET A1209G/V1290L mutant (974 to end residues) at 1 uM using KKKGQEEEYVFIE as substrate measured after 40 mins in presence of [gamma33P]ATP by scintillation counting method relative to control.
Test [4] addresses Calcium/calmodulin-dependent protein kinase kinase 1 (Homo sapiens) (UniProt Q8N5S9). Nature of the test: Inhibition of recombinant full-length human CaMKK1 at 1 uM using calmodulin as substrate measured after 40 mins in presence of [gamma33P]ATP by scintillation counting method relative to control.
The target of test [5] is Cyclin-dependent kinase-like 2 (Homo sapiens) (UniProt Q92772). Nature of the test: Inhibition of human CDKL2 at 1 uM at 1 uM by radiometric method relative to control. The method in brief:
(§1)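 Percent inhibition of kinase activity at a single compound concentration, measured by the outsourced Eurofins KinaseProfiler panel. Values are the mean of two independent experiments.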

In test [6] the test system is Platelet-derived growth factor receptor alpha (Homo sapiens), P16234 [D842V]. Nature of the test: Inhibition of recombinant human PDGFRalpha (550 to end residues) D842V mutant at 1 uM using GGMEDIYFEFMGGKKK as substrate measured after 40 mins in presence of [gamma33P]ATP by scintillation counting method relative to control.
Test [7] deals with Mitogen-activated protein kinase kinase kinase kinase 3 (Homo sapiens) (UniProt Q8IVH8). Briefly: Inhibition of recombinant human MAP4K3 (1 to 291 residues) at 1 uM using RLGRDKYKTLRQIRQ as substrate measured after 40 mins in presence of [gamma33P]ATP by scintillation counting method relative to control.
The test system of test [8] is Tyrosine-protein kinase ABL1 (Homo sapiens), P00519 [T315I]. Briefly: Inhibition of recombinant human ABL T315I mutant (27 to end residues) at 1 uM using EAIYAAPFAKKK as substrate measured after 40 mins in presence of [gamma33P]ATP by scintillation counting method relative to control.
The target in test [9] is cGMP-dependent protein kinase 2 (Homo sapiens) (UniProt Q13237). Nature of the test: Inhibition of recombinant full-length human PRKG2 at 1 uM using KKLRRTLSFAEPG as substrate measured after 40 mins in presence of [gamma33P]ATP by scintillation counting method relative to control.
In test [10] the test system is Angiopoietin-1 receptor (Homo sapiens), Q02763 [Q939H,Q940H]. Briefly: Inhibition of human Tie2 Q939H/Q940H mutant (771 to end residues) at 1 uM using poly(Glu, Tyr) 4:1 as substrate measured after 40 mins in presence of [gamma33P]ATP by scintillation counting method relative to control. The method in brief: (§2)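 Single-point inhibition at 1 µM was measured in the Eurofins KinaseProfiler panel. Values are the mean of two independent experiments.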

Another test has as its system NCI-H1299. Briefly: Antiproliferative activity against human H1299 cells assessed as inhibition of cell viability after 72 hrs by CCK-8 assay. The class given is functional, cell-based. The conditions noted are these: NCI-H1299, 72 h. The method in brief: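 Cells kept at 37 °C, 5% CO2 in DMEM or RPMI-1640 with 10% FBS and 1% penicillin/streptomycin, then seeded at 3000 cells/well (adherent) or 10,000 cells/well (suspension). Exposed to a range of concentrations for 72 h. CCK-8 added for 1-4 h before reading A450. […] Three independent experiments.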

The target of test [11] is Serine/threonine-protein kinase DCLK3 (Homo sapiens) (UniProt Q9C098). Nature of the test: Inhibition of recombinant human DCAMKL3 (345 to end residues) at 1 uM using KKLNRTLSFAEPG as substrate measured after 40 mins in presence of [gamma33P]ATP by scintillation counting method relative to control.
The target of test [12] is cAMP-dependent protein kinase catalytic subunit PRKX (Homo sapiens) (UniProt P51817). Briefly: Inhibition of recombinant full-length human PrKX at 1 uM using RRRLSFAEPG as substrate measured after 40 mins in presence of [gamma33P]ATP by scintillation counting method relative to control.
Test [13] has as its target Tyrosine-protein kinase Yes (Homo sapiens) (UniProt P07947). Nature of the test: Inhibition of recombinant full-length human YES at 1 uM using poly(Glu, Tyr) 4:1 as substrate measured after 40 mins in presence of [gamma33P]ATP by scintillation counting method relative to control.
Test [14] addresses LIM domain kinase 1 (Homo sapiens) (UniProt P53667). Nature of the test: Inhibition of recombinant human LIMK1 (285 to 638 residues) at 1 uM using cofilin as substrate measured after 40 mins in presence of [gamma33P]ATP by scintillation counting method relative to control.
In test [15] the target is Ephrin type-A receptor 5 (Homo sapiens) (UniProt P54756). Briefly: Inhibition of recombinant human EphA5 (655 to 956 residues) at 1 uM using poly(Glu, Tyr) 4:1 as substrate measured after 40 mins in presence of [gamma33P]ATP by scintillation counting method relative to control.
In test [16] the test system is Mast/stem cell growth factor receptor Kit (Homo sapiens), P10721 [V654A]. Nature of the test: Inhibition of recombinant human cKit (544 to end residues) V654A mutant at 1 uM using GGMEDIYFEFMGGKKK as substrate measured after 40 mins in presence of [gamma33P]ATP by scintillation counting method relative to control. The method in brief: as §2
The target of test [17] is Transient receptor potential cation channel subfamily M member 7 (Homo sapiens) (UniProt Q96QT4). Nature of the test: Inhibition of recombinant human CHAK1 (1180 to end residues) at 1 uM using myelin basic protein as substrate measured after 40 mins in presence of [gamma33P]ATP by scintillation counting method relative to control.
Test [18] addresses [Pyruvate dehydrogenase (acetyl-transferring)] kinase isozyme 2, mitochondrial (Homo sapiens) (UniProt Q15119). Briefly: Inhibition of human PDHK2 at 1 uM by radiometric method relative to control. The method in brief: as §1
The target in test [19] is Calcium/calmodulin-dependent protein kinase type II subunit beta (Homo sapiens) (UniProt Q13554). Briefly: Inhibition of recombinant human CaMK2 beta (1 to 315 resiudes) at 1 uM using calmodulin as substrate measured after 40 mins in presence of [gamma33P]ATP by scintillation counting method relative to control.
Chain of Calcium/calmodulin-dependent protein kinase type II subunit beta (Homo sapiens) (Q13554 whole entry): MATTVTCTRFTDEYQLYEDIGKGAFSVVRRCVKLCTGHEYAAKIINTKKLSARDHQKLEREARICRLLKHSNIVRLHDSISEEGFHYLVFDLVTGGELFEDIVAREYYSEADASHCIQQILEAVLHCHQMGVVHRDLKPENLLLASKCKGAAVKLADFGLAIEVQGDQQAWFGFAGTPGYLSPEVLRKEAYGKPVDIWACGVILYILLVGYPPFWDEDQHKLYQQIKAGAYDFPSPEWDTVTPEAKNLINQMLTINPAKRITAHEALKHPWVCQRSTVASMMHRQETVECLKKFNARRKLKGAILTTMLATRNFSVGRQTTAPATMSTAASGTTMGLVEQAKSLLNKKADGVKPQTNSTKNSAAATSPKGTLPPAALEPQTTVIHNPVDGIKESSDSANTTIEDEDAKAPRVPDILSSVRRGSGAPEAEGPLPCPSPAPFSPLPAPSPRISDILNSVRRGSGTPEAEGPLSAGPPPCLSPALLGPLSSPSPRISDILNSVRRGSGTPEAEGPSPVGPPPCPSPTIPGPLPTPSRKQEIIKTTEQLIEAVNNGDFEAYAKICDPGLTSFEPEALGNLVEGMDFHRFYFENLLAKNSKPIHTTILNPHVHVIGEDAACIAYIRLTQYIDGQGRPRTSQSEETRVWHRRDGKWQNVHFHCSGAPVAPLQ

Chain of Cyclin-dependent kinase-like 2 (Homo sapiens) (Q92772 whole entry): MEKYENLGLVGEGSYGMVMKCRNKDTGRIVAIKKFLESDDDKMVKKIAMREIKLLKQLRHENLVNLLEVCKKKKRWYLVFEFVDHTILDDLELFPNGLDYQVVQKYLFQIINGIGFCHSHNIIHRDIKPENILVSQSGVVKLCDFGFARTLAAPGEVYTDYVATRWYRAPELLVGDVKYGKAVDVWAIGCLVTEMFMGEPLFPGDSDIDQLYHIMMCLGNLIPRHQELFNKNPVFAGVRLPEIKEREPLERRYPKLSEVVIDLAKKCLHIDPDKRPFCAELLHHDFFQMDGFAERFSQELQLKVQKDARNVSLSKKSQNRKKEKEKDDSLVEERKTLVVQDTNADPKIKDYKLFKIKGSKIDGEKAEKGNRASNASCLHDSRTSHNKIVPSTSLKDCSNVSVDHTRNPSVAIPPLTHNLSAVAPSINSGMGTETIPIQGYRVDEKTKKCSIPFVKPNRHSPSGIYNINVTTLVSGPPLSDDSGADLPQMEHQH
Chain of Serine/threonine-protein kinase DCLK3 (Homo sapiens) (Q9C098 whole entry): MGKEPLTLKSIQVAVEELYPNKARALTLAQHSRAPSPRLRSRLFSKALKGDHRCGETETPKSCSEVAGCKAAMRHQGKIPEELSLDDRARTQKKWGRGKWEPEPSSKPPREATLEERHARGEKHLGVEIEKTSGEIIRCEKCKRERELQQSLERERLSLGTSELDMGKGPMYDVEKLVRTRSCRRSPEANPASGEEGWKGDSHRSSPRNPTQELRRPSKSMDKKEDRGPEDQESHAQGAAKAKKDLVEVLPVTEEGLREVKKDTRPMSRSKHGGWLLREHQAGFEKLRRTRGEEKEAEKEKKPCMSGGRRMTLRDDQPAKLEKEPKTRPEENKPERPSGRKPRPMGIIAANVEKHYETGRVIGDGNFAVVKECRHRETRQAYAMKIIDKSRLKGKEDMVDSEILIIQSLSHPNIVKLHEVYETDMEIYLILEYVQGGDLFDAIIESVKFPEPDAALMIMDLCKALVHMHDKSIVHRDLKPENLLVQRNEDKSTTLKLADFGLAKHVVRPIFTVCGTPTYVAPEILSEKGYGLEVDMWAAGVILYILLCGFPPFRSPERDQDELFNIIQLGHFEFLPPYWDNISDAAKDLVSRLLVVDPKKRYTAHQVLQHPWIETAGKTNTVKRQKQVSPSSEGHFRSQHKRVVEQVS
Chain of cAMP-dependent protein kinase catalytic subunit PRKX (Homo sapiens) (P51817 whole entry): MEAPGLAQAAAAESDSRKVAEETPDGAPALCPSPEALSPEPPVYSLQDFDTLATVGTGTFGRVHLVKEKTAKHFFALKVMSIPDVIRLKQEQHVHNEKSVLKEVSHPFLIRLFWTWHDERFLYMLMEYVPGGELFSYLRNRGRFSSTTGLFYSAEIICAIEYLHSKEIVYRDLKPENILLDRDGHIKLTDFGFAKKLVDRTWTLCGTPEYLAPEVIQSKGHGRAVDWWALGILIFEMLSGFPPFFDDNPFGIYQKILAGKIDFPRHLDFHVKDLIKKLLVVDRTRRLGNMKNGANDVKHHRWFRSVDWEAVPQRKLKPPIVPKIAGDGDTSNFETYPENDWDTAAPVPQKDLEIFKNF
Chain of Mast/stem cell growth factor receptor Kit (Homo sapiens), P10721 [V654A] (P10721 whole entry V654A): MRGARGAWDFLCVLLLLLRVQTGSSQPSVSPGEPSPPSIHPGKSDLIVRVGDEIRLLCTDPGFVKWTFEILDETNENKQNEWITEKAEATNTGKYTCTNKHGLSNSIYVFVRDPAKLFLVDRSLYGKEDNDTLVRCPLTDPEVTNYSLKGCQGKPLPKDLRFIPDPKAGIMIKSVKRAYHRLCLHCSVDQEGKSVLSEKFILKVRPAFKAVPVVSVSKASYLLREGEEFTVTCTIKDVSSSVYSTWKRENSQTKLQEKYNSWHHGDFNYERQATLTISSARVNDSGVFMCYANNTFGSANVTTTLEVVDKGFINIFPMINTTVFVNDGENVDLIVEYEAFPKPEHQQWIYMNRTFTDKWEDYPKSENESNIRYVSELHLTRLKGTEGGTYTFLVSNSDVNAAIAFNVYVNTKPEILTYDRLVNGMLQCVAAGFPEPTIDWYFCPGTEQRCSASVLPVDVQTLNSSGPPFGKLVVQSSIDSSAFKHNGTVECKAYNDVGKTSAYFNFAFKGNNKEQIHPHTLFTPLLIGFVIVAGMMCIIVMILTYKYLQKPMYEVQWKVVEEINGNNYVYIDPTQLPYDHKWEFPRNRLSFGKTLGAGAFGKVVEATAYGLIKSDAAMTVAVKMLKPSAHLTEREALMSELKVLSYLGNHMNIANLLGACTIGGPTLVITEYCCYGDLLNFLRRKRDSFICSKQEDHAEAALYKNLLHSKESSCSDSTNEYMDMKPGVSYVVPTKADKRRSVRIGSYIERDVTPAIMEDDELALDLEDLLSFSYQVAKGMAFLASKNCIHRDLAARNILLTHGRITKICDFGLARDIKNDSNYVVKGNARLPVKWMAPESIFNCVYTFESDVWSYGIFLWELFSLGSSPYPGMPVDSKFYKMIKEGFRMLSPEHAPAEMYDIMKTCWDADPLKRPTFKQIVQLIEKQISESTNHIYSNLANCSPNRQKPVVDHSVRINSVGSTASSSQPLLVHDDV
Chain of Ephrin type-A receptor 5 (Homo sapiens) (P54756 whole entry, the tested form may be a part): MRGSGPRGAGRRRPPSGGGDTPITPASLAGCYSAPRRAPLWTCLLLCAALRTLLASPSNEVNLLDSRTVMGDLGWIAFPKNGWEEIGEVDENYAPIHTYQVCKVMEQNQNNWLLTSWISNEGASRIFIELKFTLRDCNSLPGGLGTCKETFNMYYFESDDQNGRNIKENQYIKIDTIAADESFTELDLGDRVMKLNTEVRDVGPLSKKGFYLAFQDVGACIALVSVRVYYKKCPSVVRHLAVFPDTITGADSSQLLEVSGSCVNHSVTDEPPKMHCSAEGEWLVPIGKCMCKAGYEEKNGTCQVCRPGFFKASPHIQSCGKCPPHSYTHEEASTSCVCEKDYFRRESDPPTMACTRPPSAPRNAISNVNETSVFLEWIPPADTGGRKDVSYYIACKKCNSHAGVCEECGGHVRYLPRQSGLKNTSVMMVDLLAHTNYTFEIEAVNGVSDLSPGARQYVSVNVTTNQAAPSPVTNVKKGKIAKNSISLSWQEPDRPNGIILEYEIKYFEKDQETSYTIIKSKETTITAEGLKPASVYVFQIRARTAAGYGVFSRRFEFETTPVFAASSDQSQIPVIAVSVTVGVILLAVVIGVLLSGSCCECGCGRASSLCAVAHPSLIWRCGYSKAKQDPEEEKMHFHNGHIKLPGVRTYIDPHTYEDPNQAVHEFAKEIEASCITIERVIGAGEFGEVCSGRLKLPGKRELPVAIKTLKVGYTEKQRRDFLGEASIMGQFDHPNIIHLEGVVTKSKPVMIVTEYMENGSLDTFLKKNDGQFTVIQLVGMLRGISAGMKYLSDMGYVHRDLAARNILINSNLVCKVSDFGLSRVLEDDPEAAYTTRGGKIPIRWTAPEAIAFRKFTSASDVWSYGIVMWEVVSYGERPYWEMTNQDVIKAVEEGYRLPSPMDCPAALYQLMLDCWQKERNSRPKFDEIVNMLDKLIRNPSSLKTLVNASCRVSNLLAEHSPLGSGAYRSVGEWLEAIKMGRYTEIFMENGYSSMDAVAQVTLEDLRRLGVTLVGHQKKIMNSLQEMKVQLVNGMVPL
Chain of Tyrosine-protein kinase Yes (Homo sapiens) (P07947 2-543 limits assumed): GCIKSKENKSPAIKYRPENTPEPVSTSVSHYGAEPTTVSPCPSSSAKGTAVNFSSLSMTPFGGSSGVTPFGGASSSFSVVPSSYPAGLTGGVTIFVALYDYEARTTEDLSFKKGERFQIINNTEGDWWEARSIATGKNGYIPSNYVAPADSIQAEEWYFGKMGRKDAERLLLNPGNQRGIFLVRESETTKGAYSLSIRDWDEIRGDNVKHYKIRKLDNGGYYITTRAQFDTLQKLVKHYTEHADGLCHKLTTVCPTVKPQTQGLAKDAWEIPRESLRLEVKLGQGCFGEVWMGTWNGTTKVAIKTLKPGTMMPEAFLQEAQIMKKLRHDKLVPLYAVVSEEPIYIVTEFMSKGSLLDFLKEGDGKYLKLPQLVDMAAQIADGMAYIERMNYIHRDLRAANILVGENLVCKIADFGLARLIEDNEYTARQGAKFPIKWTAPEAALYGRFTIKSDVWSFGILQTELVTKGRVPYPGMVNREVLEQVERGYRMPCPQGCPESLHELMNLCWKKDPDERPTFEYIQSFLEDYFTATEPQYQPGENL

As to `CN(C)C(=O)c1cc2cnc(Nc3ccc(NC(=O)CCCCCCCN=C=S)cc3)nc2n1C1CCCC1`, the inhibition (in general, the relative decrease from the control value, in per cent) in test [1] was determined as 17%; in test [2], 7%; in [3], 84%; in test [4] it was 88%; in test [5] it was 57%; in [6], 44%. For the same molecule, the inhibition was 95% in test [7]; 38% in test [8]; 0% in [9]; 29% in [10]; 9% in test [11]; -1% in test [12]. For the same molecule, the inhibition in [13] is 61%; in test [14], 71%; in [15], 6%; in test [16], 11%; in test [17] it was 16%; in [18] it was -10%. Besides, the inhibition in [19] amounted to 29%. The half-maximal inhibitory concentration (IC50) (usually the point on the concentration scale where inhibition reaches its midpoint) in the test on NCI-H1299 stood at 203 nM.

These data come from ChEMBL document CHEMBL4376814, “Novel cyclin-dependent kinase 9 (CDK9) inhibitor with suppression of cancer stemness activity against non-small-cell lung cancer” (Eur J Med Chem, 2019).
